MLL AF4-AF9 inh = inhibitors of human MLL-AF4/AF9 interaction | hit rate 0.47% among 350,000 | AlphaScreen, biotin-AF4 peptide binding to FLAG-AF9 | P42568 | AID 651704 | inhibition, % at 10 µM;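 active means every replicate reaching a set inhibition limit, whatever the replicate mean, cut at about 25% in these data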
GSIS activator = GLuc luminescence reporter in INS-1E cells, primary screen for activators of glucose-dependent secretion of insulin; AID 743287; hit rate 0.61% among 370,000; INS-1E GLuc reporter insulin secretion, 2-3 h; activation, % at 16.6 µM;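 active means lowest replicate activation of at least 40%, so every replicate reaches that level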
rRNA inh HTS = selective bacterial rRNA inhibition in E. coli; hit rate 1.6% among 350,000; E. coli WT GFP vs humanized-ribosome RFP mutants, fluorescence, 24 h; hits give low values; DMSO median 0, no signal -100; GFP signal change (wild-type ribosome), % (test concentration not listed); AID 720706;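 active means significant combined selectivity score with lowered wild-type GFP, culture density cut under 30%, mutant RFP and density less affected; inactive means any of these conditions unmet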
RAD54 inh = inhibitors of human RAD54 branch migration; Q92698; RAD54 Holliday junction branch migration, FAM/BHQ fluorescence; inhibition, % at 10.4 µM; hit rate 0.14% among 360,000;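 active means mean normalized replicate activity at least 40 and at least half of replicates scoring 40 or more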;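 further: inhibitors cause a drop in the FAM fluorescence signal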
E-selectin induc = E-selectin induction on HUVECs | P16581 | HUVEC E-selectin immunofluorescence imaging; normalized: neutral wells 0, TNF-alpha wells 100 | activation, % at 7.58 µM | hit rate 0.37% among 260,000;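 active means mean E-selectin-positive cell signal at least 10% of the positive control, reached in at least 60% of replicates, without over 20% cell loss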
Target sequence (P16581 whole entry, looked up): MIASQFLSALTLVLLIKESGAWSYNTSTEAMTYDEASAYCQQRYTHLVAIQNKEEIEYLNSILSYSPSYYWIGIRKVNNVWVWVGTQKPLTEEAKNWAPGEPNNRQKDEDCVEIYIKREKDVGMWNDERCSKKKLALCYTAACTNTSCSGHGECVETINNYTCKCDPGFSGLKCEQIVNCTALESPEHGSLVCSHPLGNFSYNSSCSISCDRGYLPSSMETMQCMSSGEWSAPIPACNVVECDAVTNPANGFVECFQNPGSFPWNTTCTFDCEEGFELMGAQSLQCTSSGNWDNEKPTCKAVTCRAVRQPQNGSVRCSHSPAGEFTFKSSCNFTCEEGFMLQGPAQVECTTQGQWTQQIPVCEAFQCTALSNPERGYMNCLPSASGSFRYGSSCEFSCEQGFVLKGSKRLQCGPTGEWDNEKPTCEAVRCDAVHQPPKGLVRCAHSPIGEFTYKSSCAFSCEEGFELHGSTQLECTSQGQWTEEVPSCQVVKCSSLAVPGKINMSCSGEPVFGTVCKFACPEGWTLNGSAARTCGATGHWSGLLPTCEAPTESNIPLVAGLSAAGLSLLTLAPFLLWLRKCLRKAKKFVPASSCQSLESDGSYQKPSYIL
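Test system: HUVEC | Signal: Immunofluorescence imaging | Read-out: Percent E-selectin-positive cells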
RAD52 anneal inh = inhibitors of human RAD52 DNA annealing. recombinant RAD52 DNA annealing, FRET fluorescence. inhibition, % at 18.7 µM. hit rate 0.46% among 360,000;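 active means every replicate showing at least 50% inhibition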
Numbers stand for hits. Compounds with a hit are over-represented: about 2.6% of the library has one in this group of screens.

`COc1ccc2c(c1OC)C(=O)N1c3ccccc3SC21` (centres undefined) gave GSIS activator 115 and RAD54 inh inactive.
Screening Cc1noc(C)c1S(=O)(=O)N(C)C[C@H]1OCCCC[C@@H](C)Oc2ccc(NC(=O)Nc3ccc4c(c3)OCO4)cc2C(=O)N([C@H](C)CO)C[C@@H]1C returned GSIS activator inactive, rRNA inh HTS inactive, RAD54 inh inactive and E-selectin induc inactive.
For CC(=O)NCCOc1nc(N(C)C)nc(N2CCOCC2)n1 the results were RAD54 inh inactive.
C[C@H](CO)N1C[C@H](C)[C@@H](CN(C)C(=O)Nc2ccc3c(c2)OCO3)Oc2ccc(NC(=O)Nc3ccc4c(c3)OCO4)cc2CC1=O was read as MLL AF4-AF9 inh inactive, GSIS activator inactive, rRNA inh HTS inactive, E-selectin induc inactive and RAD52 anneal inh inactive.
For Cc1noc(C)c1S(=O)(=O)N(C)C[C@@H]1Oc2ccc(NC(=O)Nc3cccc4ccccc34)cc2CC(=O)N([C@H](C)CO)C[C@@H]1C the results were MLL AF4-AF9 inh inactive, GSIS activator inactive, rRNA inh HTS inactive, RAD54 inh inactive, E-selectin induc inactive and RAD52 anneal inh inactive.
For CNc1nc(N)c([N+](=O)[O-])c(Nc2cccc(F)c2)n1 the results were MLL AF4-AF9 inh inactive, GSIS activator inactive, rRNA inh HTS inactive, RAD54 inh inactive, E-selectin induc inactive and RAD52 anneal inh inactive.
Screening Cc1ccc(/C=C/C(=O)NC2CCCCCCC2)o1 returned GSIS activator 58.
`C[C@@H]1CN([C@@H](C)CO)C(=O)Cc2cc(NC(=O)Nc3cccc4ccccc34)ccc2O[C@H]1CN(C)Cc1ccc(Oc2ccccc2)cc1` gave MLL AF4-AF9 inh inactive, GSIS activator inactive, rRNA inh HTS inactive, RAD54 inh inactive and RAD52 anneal inh inactive.
Screening C[C@H](CO)N1C[C@H](C)[C@@H](CN(C)Cc2ccccc2)Oc2ccc(NC(=O)CCCN(C)C)cc2CC1=O returned GSIS activator inactive, rRNA inh HTS inactive and E-selectin induc inactive.
`COc1ccc2c3c(n(C)c2c1)[C@@H](CO)N(Cc1ccccc1)CC31CCN(C(=O)Nc2cccc(F)c2)CC1` gave MLL AF4-AF9 inh inactive, GSIS activator inactive, rRNA inh HTS inactive, E-selectin induc inactive and RAD52 anneal inh inactive.
Screening CN(C)CC(=O)Nc1ccc2c(c1)[C@H]1C[C@@H](CC(=O)N3CCCCC3)O[C@@H](CO)[C@H]1O2 returned MLL AF4-AF9 inh inactive, GSIS activator inactive, rRNA inh HTS inactive, RAD54 inh inactive, E-selectin induc inactive and RAD52 anneal inh inactive.
Screening Cc1ccc(OCC(=O)NNC(=O)C2CCN(c3ncnc4sc(C)c(C)c34)CC2)cc1 returned MLL AF4-AF9 inh inactive, GSIS activator inactive, rRNA inh HTS inactive, E-selectin induc inactive and RAD52 anneal inh inactive.
COCC(=O)Nc1ccc2c(c1)OC[C@@H](C)N(C(=O)c1ccncc1)C[C@H](C)[C@H](OC)CN(C)C2=O was read as MLL AF4-AF9 inh inactive, GSIS activator inactive, rRNA inh HTS inactive, RAD54 inh inactive, E-selectin induc inactive and RAD52 anneal inh inactive.
For C[C@@H]1CN([C@@H](C)CO)C(=O)c2cc(NS(=O)(=O)c3cn(C)cn3)ccc2O[C@@H]1CN(C)S(=O)(=O)c1cn(C)cn1 the results were GSIS activator inactive, rRNA inh HTS inactive and E-selectin induc inactive.
COc1ccc(CCN(C)C(=O)CSc2ncnc3sccc23)cc1OC was read as MLL AF4-AF9 inh inactive, GSIS activator 78, rRNA inh HTS inactive and RAD52 anneal inh inactive.
For c1ccc(CN2CCC3CC2c2cc(N4CCCCC4)ccc23)cc1 (centres undefined) the results were MLL AF4-AF9 inh inactive, GSIS activator inactive, rRNA inh HTS inactive, RAD54 inh inactive, E-selectin induc inactive and RAD52 anneal inh inactive.
Screening Fc1ccc(-c2csc3nnc(SCc4cccnc4)n23)cc1 returned MLL AF4-AF9 inh inactive, GSIS activator 55.5, rRNA inh HTS inactive, RAD54 inh inactive and RAD52 anneal inh inactive.
Screening O=C(O)c1ccccc1NS(=O)(=O)c1ccc(NNC(=S)Nc2ccc(OC(F)F)cc2)c([N+](=O)[O-])c1 returned MLL AF4-AF9 inh 27, GSIS activator inactive, rRNA inh HTS inactive and RAD52 anneal inh inactive.
Screening COc1ccc(N(C(=O)Nc2ccc(Cl)cc2)C2=NCCC2)cc1 returned MLL AF4-AF9 inh inactive, GSIS activator inactive, rRNA inh HTS -36, RAD54 inh inactive and RAD52 anneal inh inactive.
Screening COc1cccc(-c2cc(C(F)(F)F)nc(-n3cncn3)n2)c1 returned GSIS activator 64.9 and RAD54 inh inactive.
Cc1ccc(S(=O)(=O)Nc2ccc3c(c2)C(=O)N([C@@H](C)CO)C[C@H](C)[C@@H](CN(C)CC2CCCCC2)OCCCC[C@H](C)O3)cc1 was read as MLL AF4-AF9 inh inactive, GSIS activator inactive, rRNA inh HTS inactive, RAD54 inh inactive, E-selectin induc inactive and RAD52 anneal inh 55.
`O=C(C[C@@H]1CC[C@H]2[C@@H](COC[C@@H](O)CN2S(=O)(=O)c2ccc(Cl)cc2)O1)NCCN1CCCCC1` gave MLL AF4-AF9 inh inactive, GSIS activator inactive, rRNA inh HTS inactive, E-selectin induc inactive and RAD52 anneal inh inactive.
CN(Cc1ccccc1)C(=O)C(C(=O)c1ccc(F)cc1)n1cc(Cl)ccc1=O (centres undefined) was read as MLL AF4-AF9 inh inactive, GSIS activator inactive, rRNA inh HTS -30, E-selectin induc inactive and RAD52 anneal inh inactive.
c1ccc(CSc2ncnc3c2oc2ccccc23)cc1 was read as RAD54 inh inactive.
Screening CC(C)n1nc(C(=O)Nc2ccccc2N2CCOCC2)c2ccccc2c1=O returned GSIS activator 120.
`Cc1c(OC(C)C(=O)NCc2ccccn2)ccc2c3c(c(=O)oc12)CCC3` (centres undefined) gave MLL AF4-AF9 inh inactive, GSIS activator inactive, rRNA inh HTS inactive, RAD54 inh inactive and RAD52 anneal inh inactive.
Screening O=C(C[C@H]1CC[C@H]2[C@@H](COC[C@H](O)CN2S(=O)(=O)c2ccccc2)O1)NCC1CCCCC1 returned MLL AF4-AF9 inh 33, GSIS activator inactive, rRNA inh HTS inactive, RAD54 inh inactive, E-selectin induc inactive and RAD52 anneal inh 83.
CCOC(=O)c1cc(NC(=O)c2cnccn2)cc(C(=O)OCC)c1 was read as GSIS activator 86 and RAD54 inh inactive.

From PubChem
